System: U2OS
Test: Multiplex assay against U2OS
Assay type: toxicity, cell-based
Conditions: human
Procedure, shortened: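 Cells stained live at seeding with Hoechst33342, BioTracker Green Microtubule Cytoskeleton Dye, MitoTracker Red and Annexin V Alexa Fluor 680 were imaged on a CQ1 microscope at 37°C and 5% CO2 after compound addition. Their classification by CellPathfinder machine-learning gating ran from Hoechst high-intensity objects versus normal cells, to healthy, pyknosed or fragmented nuclei among normal cells, to mitotic or apoptotic among pyknosed cells. Tubulin, mitochondrial-mass and membrane-permeability phenotypes are per cents of healthy-nucleus cells.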

[1] = 12 h, 1 µM, compound concentration 1 uM, replicate 1
[2] = 12 h, 1 µM, compound concentration 1 uM, replicate 2
[3] = 12 h, 10 µM, compound concentration 10 uM, replicate 1
[4] = 12 h, 10 µM, compound concentration 10 uM, replicate 2
[5] = 24 h, 1 µM, compound concentration 1 uM, replicate 1
[6] = 24 h, 1 µM, compound concentration 1 uM, replicate 2
[7] = 24 h, 10 µM, compound concentration 10 uM, replicate 1
[8] = 24 h, 10 µM, compound concentration 10 uM, replicate 2

Structure (SMILES): Cc1nc(-c2cn3c(n2)-c2ccc(-c4cnn(C(C)(C)C(N)=O)c4)cc2OCC3)n(C(C)C)n1 [TASELISIB]
- Population Apoptotic (%) [1]: 54%
- Population Fragmented Nuclei (%) [1]: 3%
- Population Healthy Nuclei (%) [1]: 84%
- Population Hoechst High Intensity Objects (%) [1]: 2%
- Population Membrane Permeable-Phenotype (%) [1]: 16%
- Population Mitochondria Different-Phenotype (%) [1]: 10%
- Population Mitotic Cells (%) [1]: 45%
- Population Normal (%) [1]: 97%
- Population Pyknosed Nuclei (%) [1]: 11%
- Population Tubulin-Different-Phenotype (%) [1]: 9%
- Total Cell Count [1]: 181
- Population Apoptotic (%) [2]: 16%
- Population Fragmented Nuclei (%) [2]: 12%
- Population Healthy Nuclei (%) [2]: 77%
- Population Hoechst High Intensity Objects (%) [2]: 12%
- Population Membrane Permeable-Phenotype (%) [2]: 27%
- Population Mitochondria Different-Phenotype (%) [2]: 20%
- Population Mitotic Cells (%) [2]: 83%
- Population Normal (%) [2]: 87%
- Population Pyknosed Nuclei (%) [2]: 9%
- Population Tubulin-Different-Phenotype (%) [2]: 25%
- Total Cell Count [2]: 89
- Population Apoptotic (%) [3]: 44%
- Population Fragmented Nuclei (%) [3]: 5%
- Population Healthy Nuclei (%) [3]: 89%
- Population Hoechst High Intensity Objects (%) [3]: 2%
- Population Membrane Permeable-Phenotype (%) [3]: 12%
- Population Mitochondria Different-Phenotype (%) [3]: 19%
- Population Mitotic Cells (%) [3]: 55%
- Population Normal (%) [3]: 97%
- Population Pyknosed Nuclei (%) [3]: 5%
- Population Tubulin-Different-Phenotype (%) [3]: 24%
- Total Cell Count [3]: 166
- Population Apoptotic (%) [4]: 55%
- Population Fragmented Nuclei (%) [4]: 9%
- Population Healthy Nuclei (%) [4]: 78%
- Population Hoechst High Intensity Objects (%) [4]: 16%
- Population Membrane Permeable-Phenotype (%) [4]: 18%
- Population Mitochondria Different-Phenotype (%) [4]: 12%
- Population Mitotic Cells (%) [4]: 44%
- Population Normal (%) [4]: 83%
- Population Pyknosed Nuclei (%) [4]: 12%
- Population Tubulin-Different-Phenotype (%) [4]: 12%
- Total Cell Count [4]: 65
- Population Apoptotic (%) [5]: 40%
- Population Fragmented Nuclei (%) [5]: 6%
- Population Healthy Nuclei (%) [5]: 80%
- Population Hoechst High Intensity Objects (%) [5]: 4%
- Population Membrane Permeable-Phenotype (%) [5]: 15%
- Population Mitotic Cells (%) [5]: 59%
- Population Normal (%) [5]: 95%
- Population Pyknosed Nuclei (%) [5]: 13%
- Population Tubulin-Different-Phenotype (%) [5]: 12%
- Total Cell Count [5]: 240
- Population Apoptotic (%) [6]: 27%
- Population Fragmented Nuclei (%) [6]: 20%
- Population Healthy Nuclei (%) [6]: 64%
- Population Hoechst High Intensity Objects (%) [6]: 6%
- Population Membrane Permeable-Phenotype (%) [6]: 21%
- Population Mitochondria Different-Phenotype (%) [6]: 6%
- Population Mitotic Cells (%) [6]: 72%
- Population Normal (%) [6]: 93%
- Population Pyknosed Nuclei (%) [6]: 15%
- Population Tubulin-Different-Phenotype (%) [6]: 29%
- Total Cell Count [6]: 91
- Population Apoptotic (%) [7]: 27%
- Population Healthy Nuclei (%) [7]: 91%
- Population Hoechst High Intensity Objects (%) [7]: 1%
- Population Mitochondria Different-Phenotype (%) [7]: 11%
- Population Mitotic Cells (%) [7]: 72%
- Population Normal (%) [7]: 98%
- Population Pyknosed Nuclei (%) [7]: 4%
- Population Tubulin-Different-Phenotype (%) [7]: 26%
- Total Cell Count [7]: 168
- Population Apoptotic (%) [8]: 60%
- Population Fragmented Nuclei (%) [8]: 4%
- Population Healthy Nuclei (%) [8]: 83%
- Population Hoechst High Intensity Objects (%) [8]: 4%
- Population Membrane Permeable-Phenotype (%) [8]: 13%
- Population Mitochondria Different-Phenotype (%) [8]: 15%
- Population Mitotic Cells (%) [8]: 40%
- Population Normal (%) [8]: 95%
- Population Pyknosed Nuclei (%) [8]: 11%
- Population Tubulin-Different-Phenotype (%) [8]: 20%
- Total Cell Count [8]: 67
